From the M2OR odorant receptor database

How the values were obtained:
Conditions in all cases: stereoisomer not certain
[1] = test system: OR5M1 T295R M301I
Summary of the method: (§1)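 Assay methods differ from source to source, frequently being transient luciferase assays in mammalian cell lines. For each receptor–molecule pair, the label responsive (active) applies when the original authors judged the measured signal statistically different from baseline, and non-responsive (inactive) applies otherwise.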

[2] = biological target: OR5M10 (Homo sapiens) (UniProt Q6IEU7)
Summary of the method: as §1

[3] = biological target: OR5M11 (Homo sapiens) (UniProt Q96RB7)
Summary of the method: as §1

[4] = test system: OR5M3 N3Y A156T
Summary of the method: as §1

[5] = biological target: OR5M8 (Homo sapiens) (UniProt Q8NGP6)
Summary of the method: as §1

[6] = biological target: OR5M9 (Homo sapiens) (UniProt Q8NGP3)
Summary of the method: as §1

[7] = test system: OR5MA L2F C311H
Summary of the method: as §1

[8] = test system: OR5MA L2F Q54H C311H
Summary of the method: as §1

[9] = biological target: OR5P2 (Homo sapiens) (UniProt Q8WZ92)
Summary of the method: as §1

Measured: odorant receptor agonist call

OR5M8 (Homo sapiens), sequence (Q8NGP6 whole entry): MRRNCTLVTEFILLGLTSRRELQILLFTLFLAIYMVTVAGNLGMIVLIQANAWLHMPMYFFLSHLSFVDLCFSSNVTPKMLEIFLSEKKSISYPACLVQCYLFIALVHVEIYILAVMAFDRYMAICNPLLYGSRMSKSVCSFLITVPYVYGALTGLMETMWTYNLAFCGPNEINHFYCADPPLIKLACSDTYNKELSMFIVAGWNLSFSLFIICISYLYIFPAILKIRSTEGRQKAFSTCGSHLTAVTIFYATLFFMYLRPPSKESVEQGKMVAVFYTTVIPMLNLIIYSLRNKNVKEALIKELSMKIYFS
OR5M9 (Homo sapiens), sequence (Q8NGP3 whole entry): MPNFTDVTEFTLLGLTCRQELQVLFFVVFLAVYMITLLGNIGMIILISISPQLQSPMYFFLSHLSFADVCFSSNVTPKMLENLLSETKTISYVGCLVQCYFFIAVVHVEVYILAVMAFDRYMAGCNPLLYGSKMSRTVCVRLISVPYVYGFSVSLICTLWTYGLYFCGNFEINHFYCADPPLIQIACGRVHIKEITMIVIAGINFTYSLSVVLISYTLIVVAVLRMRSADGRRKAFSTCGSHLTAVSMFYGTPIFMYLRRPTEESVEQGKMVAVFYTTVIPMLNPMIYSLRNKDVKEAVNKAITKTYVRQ
OR5P2 (Homo sapiens), sequence (Q8WZ92 whole entry): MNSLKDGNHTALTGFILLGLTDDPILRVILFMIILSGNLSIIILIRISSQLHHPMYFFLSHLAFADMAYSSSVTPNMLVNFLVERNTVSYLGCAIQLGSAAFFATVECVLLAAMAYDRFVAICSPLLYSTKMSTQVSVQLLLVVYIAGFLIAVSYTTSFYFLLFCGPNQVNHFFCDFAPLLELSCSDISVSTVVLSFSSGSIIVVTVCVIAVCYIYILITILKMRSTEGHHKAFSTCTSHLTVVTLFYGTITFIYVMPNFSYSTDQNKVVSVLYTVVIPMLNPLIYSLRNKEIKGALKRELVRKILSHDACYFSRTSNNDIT
OR5M10 (Homo sapiens), sequence (Q6IEU7 whole entry): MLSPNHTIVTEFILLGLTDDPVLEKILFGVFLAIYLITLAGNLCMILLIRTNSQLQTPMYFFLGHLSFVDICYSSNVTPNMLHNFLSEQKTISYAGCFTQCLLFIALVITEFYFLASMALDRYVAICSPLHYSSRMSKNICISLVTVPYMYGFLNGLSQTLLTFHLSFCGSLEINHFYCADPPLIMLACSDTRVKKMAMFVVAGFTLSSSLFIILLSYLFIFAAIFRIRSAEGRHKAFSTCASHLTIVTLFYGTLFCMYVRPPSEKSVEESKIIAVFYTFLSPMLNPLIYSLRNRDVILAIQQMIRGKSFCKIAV
OR5M11 (Homo sapiens), sequence (Q96RB7 whole entry): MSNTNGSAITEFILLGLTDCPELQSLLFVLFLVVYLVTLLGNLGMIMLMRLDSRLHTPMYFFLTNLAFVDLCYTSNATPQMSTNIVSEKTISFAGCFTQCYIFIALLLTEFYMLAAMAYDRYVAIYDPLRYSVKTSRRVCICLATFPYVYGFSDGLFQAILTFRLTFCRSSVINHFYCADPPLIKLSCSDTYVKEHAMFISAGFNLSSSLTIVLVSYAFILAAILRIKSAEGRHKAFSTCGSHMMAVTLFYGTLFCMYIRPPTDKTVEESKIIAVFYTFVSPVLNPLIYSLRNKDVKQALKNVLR

C=CCOC(=O)Cc1ccccc1
inactive: all assays above

Cc1c([N+](=O)[O-])c(C)c([N+](=O)[O-])c(C(C)(C)C)c1[N+](=O)[O-]
inactive: [2] | [3] | [5] | [6] | [9]
